Screening results from PubChem BioAssay.
In the library only some 2.3% were active in any assay of this set; here they are far more common.
MT stabilize HCS: stabilizes microtubules in HeLa cells. HeLa tubulin immunostaining HCS, 24 h; share of cells brighter than vehicle mean+2SD. % tubulin-high responders, % at 10 µM. 0.83% of 200,000 active. AID 2205;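 active = plate Z-score above 3 for both tubulin-high and condensed-nucleus cell shares, with cell loss under 80%, at 10 µM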;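 also: anti alpha tubulin signal scored within the nucleus-defined area of each cell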
Autophagy mod: alters autophagy in cells. MEF GFP-LC3 puncta imaging; test concentration mostly 10 µM. calls only at 10 µM (by protocol). 0.98% of 190,000 active. AID 463193;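 active = percentage of spot-positive cells more than 3 SD above its plate mean, without a fluorescence outlier flag or 80% toxicity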;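 also: spot-positive cell cutoff set from DMSO-treated cells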
b-catenin transl: beta-catenin nuclear translocation modulation | AID 1665 | nuclear translocation activity, % at 5 µM | HeLa beta-catenin nuclear translocation, immunofluorescence imaging | 0.3% of 190,000 active;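 active = nuclear translocation activity above 50% at 5 µM, with a well cell count of 50 or more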;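 also: per-cell ratio of nuclear to cytoplasmic median beta-catenin stain intensity; plate controls were DMSO negative control for no effect and GSK-3 inhibitor IX positive control for full effect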
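System: Human HeLa cells, endogenous beta-catenin | Compound dosing: 5 µM primary, 0.02–20 µM confirmation | Timing: 24 h compound exposure at 37°C, 5% CO2 | Measured by: Fluorescence imaging of beta-catenin antibody stain plus DAPI | Read-out basis: % activation of per-cell nuclear versus cytoplasmic median beta-catenin signal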
Ins promoter up: MIN6 insulin promoter up-regulation; MIN6 insulin promoter-GFP reporter, high-content imaging; active compounds read high; z-score at 5 µM; 0.3% of 190,000 active;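 active = z-score above 3 at 5 µM with at least 500 cells counted in the well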
Dynein cargo inh: blocks dynein driven cargo transport along microtubules | z-score, hits read low | 3617.4 mouse cells, GR-EGFP nuclear translocation imaging; test concentration mostly 20 µM; stimulated with dexamethasone, 1 µM; active compounds read low | 0.47% of 220,000 active;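 active = plate z-score of nuclear minus cytoplasmic receptor signal below a set negative limit, without overly bright fluorescence or cell loss, cut at about -3.5 in these data, passing the limit was not always enough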;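 also: z-score of nuclear minus cytoplasmic ring GR-EGFP intensity difference per well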
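Schedule: 48 h induction, then 1 h compound, then 30 min agonist, 37 °C. Buffer or medium: tetracycline-free induction medium containing charcoal-stripped FBS. Reagent: 1.0 µM final dexamethasone stimulus. Evaluation: nuclear versus cytoplasmic GR-EGFP signal, averaged per well. Signal: high-content fluorescence imaging after fixation.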
* hit, by the source's call; i = inactive; / = no result given; + = active, no number.

SMILES | MT stabilize HCS | Autophagy mod | b-catenin transl | Ins promoter up | Dynein cargo inh
CC(=O)N1CC[n+]2c(-c3ccc(Cl)cc3)csc21 | 3 | + | -1 | -0.39 | 1.3
CCN1C(=O)CSc2ccc(C(=O)NCc3ccccc3OC)cc21 | 1 | i | 0 | 3.1* | -0.025
CCOc1cccc(N2C(=O)CC(N3CCC(C(N)=O)(N4CCCCC4)CC3)C2=O)c1 (centres undefined) | 4 | i | 4 | 0.77 | -1.3
O=[N+]([O-])c1cc(-c2cnc3ccccc3n2)ccc1Oc1ccc(Cl)cc1 | 6 | + | -1 | 0.37 | 0.45
COCc1ccc(C(=O)N2CCCC(CCC(=O)NCc3ccccc3F)C2)o1 (centres undefined) | 24* | i | 41 | 0.3 | 2.6
CC(=O)Nc1ccc(NC(=O)C(C)OC(=O)CNS(=O)(=O)c2cccc(Cl)c2)cc1 (centres undefined) | 2 | i | -4 | -0.11 | -0.69
Cc1nn2c(COc3ccc(NC(=O)c4ccccc4Cl)cc3)nnc2c2ccccc12 | 18* | i | -1 | -0.19 | 0.28
CC(=O)c1c(C)[nH]c(C(=O)N2CCN(c3cc(Cl)ccc3C)CC2)c1C | 53* | i | / | 1.5 | -0.34
COc1ccc(-n2nc(C)c3sc(C)nc3c2=O)cc1 | / | / | -1 | / | -0.011
CCCN(CCC)C(=O)Cn1c(=O)c2sccc2n2c(=S)sc(-c3ccccc3)c12 | 22 | + | -2 | -0.11 | -1.4
Cc1ccc(Cl)cc1NC1=C/C(=N\S(=O)(=O)c2cccs2)c2ccccc2C1=O | 33* | i | / | -0.7 | -0.55
Cc1ccc2[nH]c3c(c2c1)CN(C(=O)CN1CCN(c2cccc(C)c2C)CC1)CC3 | 2 | i | / | -0.08 | -1.6
COc1ccc2[nH]c(=O)c(CN(CC3CCCO3)C(=S)Nc3ccccc3)cc2c1 (centres undefined) | 4 | i | 0 | 0.13 | -0.26
Cc1ccc(NC2=CC(=O)CC(c3ccccc3)C2)cc1 (centres undefined) | 20* | i | 10 | 0.21 | -0.37
O=C1Nc2ccc(Br)cc2C12NNc1ccccc1O2 (centres undefined) | 5 | + | 4 | 14* | 0.35
N=c1n(Cc2ccccc2)c2ccccc2n1CC(O)COc1ccccc1 (centres undefined) | 3 | i | -5 | -2.4 | -1
COc1ccc(/C(CC2OC(=O)c3ccccc32)=N\NC(N)=O)cc1 (centres undefined) | 1 | i | 0 | 0.03 | -0.36
Cc1cc(C(=O)OCC(=O)NCc2ccco2)c(C)n1-c1ccc(F)cc1 | 17* | i | 82* | -0.88 | -1.3
CCOC(=O)C1CCCN(Cc2cn[nH]c2-c2ccc(F)cc2F)C1 (centres undefined) | 3 | + | -1 | -0.15 | -0.31
N#C/C(=C/c1ccc(-c2ccccc2)o1)c1nc(-c2cccs2)cs1 | 4 | + | -2 | / | -5.3
CCCCSc1nc(C)nc2c1c(=O)n(C)c(=O)n2C | 8 | i | -1 | / | -0.44
Cc1ccc(NC2=C(CC(=O)O)C(c3ccccc3)N(c3ccc(C)cc3)C2=O)cc1 (centres undefined) | 12* | i | 2 | -0.92 | -1.4
CC(=O)Nc1cccc(C(=O)/C=C/c2ccc(C)cc2)c1 | 6 | i | 3 | -0.31 | -0.34
CC(=O)c1cccc(CN2CCCC(CCC(=O)NCc3ccc(F)c(F)c3)C2)c1 (centres undefined) | 1 | i | -1 | / | -0.56
CCOc1ccc(-c2nc(N)ncc2Oc2ccccc2Br)c(O)c1 | 2 | i | / | 0.72 | 0.31
SMILES | MT stabilize HCS | Autophagy mod | b-catenin transl | Ins promoter up | Dynein cargo inh
CCOc1ccc(NC(=O)c2ccco2)c([N+](=O)[O-])c1 | 12* | i | 7 | 0.12 | 0.18
CN(C)c1ccc(-c2nnn(CC(=O)Nc3ccc4c(c3)OCCO4)n2)cc1 | 4 | i | 0 | / | -0.79
Cc1c(Br)c(C(F)(F)F)nn1CC(=O)NCCCn1ccnc1 | 2 | i | 1 | -0.1 | -0.44
COc1ccc(C2C(C#N)=C(N)N(c3cccnc3)C3=C2C(=O)CC(C)(C)C3)cc1OC (centres undefined) | 3 | i | -3 | 1 | 0.76
CCn1c2ccccc2c2nnc(SCC(=O)Nc3cc(C)on3)nc21 | 3 | i | 2 | 4* | 0.89
CCCCC1(C)NC(=S)N2N1C(=S)NC2(C)CCCC (centres undefined) | / | / | -1 | -0.28 | -0.57
CC1(C)CC(=O)C(C(=O)/C=C/c2ccco2)C(=O)C1 | 1 | i | -1 | 1 | 1.1
CCc1cc2cc3c(cc2nc1SCC(=O)Nc1cc(C)on1)OCO3 | 7 | + | -4 | 0.23 | 2
